Here are results for 2 compounds from PubChem BioAssay AID602152 (Broad Institute, 2011).

A short description of the test: free cholesterol release via mSR-BI to HDL – ldlA[mSR-BI] cells, [3H]cholesterol, dry powder, mechanism study for SR-BI HDL uptake inhibitor project, dose response (AID 602152). Particulars: [3H]cholesterol efflux to HDL, LSC; at 25 µM (top of the series). In a few lines:
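Test system: ldlA[mSR-BI] cells, mouse SR-BI expressing; medium: pH 7.4 assay medium, 0.5% DMSO; dosing: compounds delivered in 0.5% DMSO; schedule: 2-day label, 24 h equilibration, 1 h compound, 2 h efflux; detection: liquid scintillation counting of 3H in medium and cells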

The source made the active and inactive calls.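 The calls were made as follows: active = efflux reduced below the neutral control level, like a known efflux blocker; inactive = efflux raised or left unchanged.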

For `COCC(=O)N1CCc2cc(-c3csc(NC(=O)c4cc(OC)cc(OC)c4)n3)ccc21`, the efflux, percent of neutral control was 9.23% (active).

In the case of `C[C@H](C(=O)NC1CCCC1)N(C(=O)Cn1nnc(-c2ccc3c(c2)OCO3)n1)C1CCCCC1`, the efflux, percent of neutral control is 6.75% (active).
